Measurements as given in ChEMBL document CHEMBL4049410, “Novel benzimidazolyl tetrahydroprotoberberines: Design, synthesis, antimicrobial evaluation and multi-targeting exploration” (2017).
Values after ≈ are worked out from the molar mass of the structure shown.

Tests used:
[1] = test system: Aspergillus flavus; experiment: Antifungal activity against Aspergillus flavus after 24 hrs by two-fold serial dilution assay; assay type: functional
Method in brief: (§1)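 Twofold serial broth dilution following NCCLS guidance, with Chloromycin, Norfloxacin and Fluconazole as positive controls. MIC in μM is the lowest concentration giving complete inhibition of visible bacterial or fungal growth.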

[2] = test system: Pichia norvegensis; experiment: Antifungal activity against Candida mycoderma after 24 hrs by two-fold serial dilution assay; assay type: functional; method in brief: as §1
[3] = test system: Bacillus subtilis; experiment: Antibacterial activity against Bacillus subtilis after 24 hrs by two-fold serial dilution assay; assay type: functional; method in brief: as §1
[4] = test system: Escherichia coli; experiment: Antibacterial activity against Escherichia coli JM109 after 24 hrs by two-fold serial dilution assay; assay type: functional; method in brief: as §1
[5] = test system: Shigella dysenteriae; experiment: Antibacterial activity against Shigella dysenteriae after 24 hrs by two-fold serial dilution assay; assay type: functional
[6] = test system: Proteus vulgaris; experiment: Antibacterial activity against Bacillus proteus ATCC 13315 after 24 hrs by two-fold serial dilution assay; assay type: functional; method in brief: as §1
[7] = test system: Micrococcus luteus; experiment: Antibacterial activity against Micrococcus luteus ATCC 4698 after 24 hrs by two-fold serial dilution assay; assay type: functional, NCTC 2665; method in brief: as §1
[8] = test system: Saccharomyces cerevisiae; experiment: Antifungal activity against Saccharomyces cerevisiae after 24 hrs by two-fold serial dilution assay; assay type: functional; method in brief: as §1
[9] = test system: Escherichia coli; experiment: Antibacterial activity against Escherichia coli DH52 after 24 hrs by two-fold serial dilution assay; assay type: functional; method in brief: as §1
[10] = test system: Salmonella typhi; experiment: Antibacterial activity against Bacillus typhi after 24 hrs by two-fold serial dilution assay; assay type: functional, Salmonella enterica subsp. enterica serovar Typhi
[11] = test system: Pseudomonas aeruginosa; experiment: Antibacterial activity against Pseudomonas aeruginosa after 24 hrs by two-fold serial dilution assay; assay type: functional; method in brief: as §1
[12] = test system: Staphylococcus aureus; experiment: Antibacterial activity against Staphylococcus aureus ATCC 25923 after 24 hrs by two-fold serial dilution assay; assay type: functional; method in brief: as §1
[13] = test system: Cyberlindnera jadinii; experiment: Antifungal activity against Candida utilis after 24 hrs by two-fold serial dilution assay; assay type: functional; method in brief: as §1
[14] = test system: Candida albicans; experiment: Antifungal activity against Candida albicans ATCC 76615 after 24 hrs by two-fold serial dilution assay; assay type: functional; method in brief: as §1
[15] = test system: Staphylococcus aureus; experiment: Antibacterial activity against methicillin-resistant Staphylococcus aureus N315 after 24 hrs by two-fold serial dilution assay; assay type: functional
[16] = Aspergillus flavus, 24 h, read-out: MIC
[17] = Pichia norvegensis, 24 h, read-out: MIC
[18] = Bacillus subtilis, 24 h, read-out: MIC
[19] = Escherichia coli, JM109, 24 h, read-out: MIC
[20] = Shigella dysenteriae, 24 h, read-out: MIC
[21] = Proteus vulgaris, ATCC 13315, 24 h, read-out: MIC
[22] = Micrococcus luteus, NCTC 2665, 24 h, read-out: MIC
[23] = Saccharomyces cerevisiae, 24 h, read-out: MIC
[24] = Escherichia coli, DH52, 24 h, read-out: MIC
[25] = Salmonella enterica, 24 h, read-out: MIC
[26] = Pseudomonas aeruginosa, 24 h, read-out: MIC
[27] = Staphylococcus aureus, ATCC 25923, 24 h, read-out: MIC
[28] = Williopsis jadinii, 24 h, read-out: MIC
[29] = Candida albicans, ATCC 76615, 24 h, read-out: MIC
[30] = Staphylococcus aureus, N315, 24 h, read-out: MIC

Structure (SMILES)	MIC [1, 16]	MIC [2, 17]	MIC [3, 18]	MIC [4, 19]	MIC [5, 20]	MIC [6, 21]	MIC [7, 22]	MIC [8, 23]	MIC [9, 24]	MIC [10, 25]	MIC [11, 26]	MIC [12, 27]	MIC [13, 28]	MIC [14, 29]	MIC [15, 30]	MIC [1]	MIC [12]	also measured
COc1cc(-c2nc3ccccc3n2Cc2cccc(Cl)c2)c2c(c1O)CN1CCc3cc4c(cc3C1C2)OCO4 (centres undefined)	18.9 µM (≈ 10.7 µg/mL)	18.9 µM (≈ 10.7 µg/mL)	47.1 µM (≈ 26.7 µg/mL)	4.7 µM (≈ 2.66 µg/mL)	23.6 µM (≈ 13.4 µg/mL)	47.1 µM (≈ 26.7 µg/mL)	28.3 µM (≈ 16 µg/mL)	47.1 µM (≈ 26.7 µg/mL)	75.4 µM (≈ 42.7 µg/mL)	4.7 µM (≈ 2.66 µg/mL)	28.3 µM (≈ 16 µg/mL)	23.6 µM (≈ 13.4 µg/mL)	9.4 µM (≈ 5.32 µg/mL)	37.7 µM (≈ 21.3 µg/mL)	56.5 µM (≈ 32 µg/mL)			
COc1cc(C=O)c2c(c1O)CN1CCc3cc4c(cc3C1C2)OCO4 (centres undefined)	151 µM (≈ 53.3 µg/mL)	242 µM (≈ 85.3 µg/mL)	483 µM (≈ 171 µg/mL)	242 µM (≈ 85.3 µg/mL)	121 µM (≈ 42.7 µg/mL)	483 µM (≈ 171 µg/mL)	302 µM (≈ 107 µg/mL)	362 µM (≈ 128 µg/mL)	242 µM (≈ 85.3 µg/mL)	302 µM (≈ 107 µg/mL)	302 µM (≈ 107 µg/mL)	724 µM (≈ 256 µg/mL)	302 µM (≈ 107 µg/mL)	151 µM (≈ 53.3 µg/mL)	302 µM (≈ 107 µg/mL)			
COc1cc(-c2nc3ccccc3n2CCCCCCn2c3ccccc3c3ccccc32)c2c(c1O)CN1CCc3cc4c(cc3C1C2)OCO4.Cl (centres undefined)																293.3 µM	146.7 µM	MIC [2]: 352 µM; MIC [3]: 704 µM; MIC [4]: 469.3 µM; MIC [5]: 146.7 µM; MIC [6]: 88 µM; MIC [7]: 293.3 µM; MIC [8]: 469.3 µM; MIC [9]: 88 µM; MIC [10]: 73.3 µM; MIC [11]: 469.3 µM; MIC [13]: 469.3 µM; MIC [14]: 176 µM; MIC [15]: 586.7 µM
COc1cc(-c2nc3ccccc3n2Cc2ccc(Cl)cc2)c2c(c1O)CN1CCc3cc4c(cc3C1C2)OCO4 (centres undefined)																14.1 µM (≈ 7.98 µg/mL)	9.4 µM (≈ 5.32 µg/mL)	MIC [2]: 14.1 µM (≈ 7.98 µg/mL); MIC [3]: 11.8 µM (≈ 6.68 µg/mL); MIC [4]: 37.7 µM (≈ 21.3 µg/mL); MIC [5]: 18.9 µM (≈ 10.7 µg/mL); MIC [6]: 11.8 µM (≈ 6.68 µg/mL); MIC [7]: 28.3 µM (≈ 16 µg/mL); MIC [8]: 14.1 µM (≈ 7.98 µg/mL); MIC [9]: 56.5 µM (≈ 32 µg/mL); MIC [10]: 9.4 µM (≈ 5.32 µg/mL); MIC [11]: 23.6 µM (≈ 13.4 µg/mL); MIC [13]: 11.8 µM (≈ 6.68 µg/mL); MIC [14]: 23.6 µM (≈ 13.4 µg/mL); MIC [15]: 18.9 µM (≈ 10.7 µg/mL)
COc1cc(-c2nc3cc(Cl)ccc3[nH]2)c2c(c1O)CN1CCc3cc4c(cc3C1C2)OCO4 (centres undefined)	1080 µM (≈ 512 µg/mL)	896 µM (≈ 427 µg/mL)	717 µM (≈ 341 µg/mL)	896 µM (≈ 427 µg/mL)	1080 µM (≈ 512 µg/mL)	896 µM (≈ 427 µg/mL)	896 µM (≈ 427 µg/mL)	896 µM (≈ 427 µg/mL)	896 µM (≈ 427 µg/mL)	448 µM (≈ 213 µg/mL)	359 µM (≈ 171 µg/mL)	1080 µM (≈ 512 µg/mL)	717 µM (≈ 341 µg/mL)	896 µM (≈ 427 µg/mL)	1080 µM (≈ 512 µg/mL)			
COc1cc(-c2nc3ccccc3n2Cc2ccccc2Cl)c2c(c1O)CN1CCc3cc4c(cc3C1C2)OCO4 (centres undefined)	11.8 µM (≈ 6.68 µg/mL)	47.1 µM (≈ 26.7 µg/mL)	188 µM (≈ 107 µg/mL)	4.7 µM (≈ 2.66 µg/mL)	28.3 µM (≈ 16 µg/mL)	47.1 µM (≈ 26.7 µg/mL)	23.6 µM (≈ 13.4 µg/mL)	23.6 µM (≈ 13.4 µg/mL)	23.6 µM (≈ 13.4 µg/mL)	37.7 µM (≈ 21.3 µg/mL)	23.6 µM (≈ 13.4 µg/mL)	9.4 µM (≈ 5.32 µg/mL)	18.9 µM (≈ 10.7 µg/mL)	56.5 µM (≈ 32 µg/mL)	23.6 µM (≈ 13.4 µg/mL)			
COc1cc(-c2nc3ccccc3n2Cc2ccc(Cl)cc2Cl)c2c(c1O)CN1CCc3cc4c(cc3C1C2)OCO4 (centres undefined)	71.1 µM (≈ 42.7 µg/mL)	13.3 µM (≈ 7.99 µg/mL)	11.1 µM (≈ 6.67 µg/mL)	35.5 µM (≈ 21.3 µg/mL)	71.1 µM (≈ 42.7 µg/mL)	17.7 µM (≈ 10.6 µg/mL)	44.4 µM (≈ 26.7 µg/mL)	26.6 µM (≈ 16 µg/mL)	107 µM (≈ 64 µg/mL)	22.2 µM (≈ 13.3 µg/mL)	88.8 µM (≈ 53.3 µg/mL)	22.2 µM (≈ 13.3 µg/mL)	22.2 µM (≈ 13.3 µg/mL)	22.2 µM (≈ 13.3 µg/mL)	53.3 µM (≈ 32 µg/mL)			
COc1cc(-c2nc3ccccc3n2Cc2ccccc2F)c2c(c1O)CN1CCc3cc4c(cc3C1C2)OCO4 (centres undefined)		19.4 µM (≈ 10.7 µg/mL)	48.5 µM (≈ 26.7 µg/mL)	29.1 µM (≈ 16 µg/mL)	48.5 µM (≈ 26.7 µg/mL)	38.8 µM (≈ 21.3 µg/mL)	29.1 µM (≈ 16 µg/mL)	58.2 µM (≈ 32 µg/mL)	38.8 µM (≈ 21.3 µg/mL)		58.2 µM (≈ 32 µg/mL)		9.7 µM (≈ 5.33 µg/mL)	24.3 µM (≈ 13.4 µg/mL)	24.3 µM (≈ 13.4 µg/mL)	24.3 µM (≈ 13.4 µg/mL)	58.2 µM (≈ 32 µg/mL)	
CCCCCCCCn1c(-c2cc(OC)c(O)c3c2CC2c4cc5c(cc4CCN2C3)OCO5)nc2ccccc21 (centres undefined)	28.9 µM (≈ 16 µg/mL)	4.8 µM (≈ 2.66 µg/mL)	57.8 µM (≈ 32 µg/mL)	116 µM (≈ 64 µg/mL)	77.1 µM (≈ 42.7 µg/mL)	9.6 µM (≈ 5.32 µg/mL)	48.2 µM (≈ 26.7 µg/mL)	96.3 µM (≈ 53.3 µg/mL)	24.1 µM (≈ 13.3 µg/mL)	24.1 µM (≈ 13.3 µg/mL)	38.5 µM (≈ 21.3 µg/mL)	14.4 µM (≈ 7.97 µg/mL)	24.1 µM (≈ 13.3 µg/mL)	28.9 µM (≈ 16 µg/mL)	231 µM (≈ 128 µg/mL)			
